Test results taken from paper PMC7797712 (Medicinal Chemistry Research, 2021).

System: cytoplasmic HBV-DNA replication in AML12HBV10 cells
Experiment: Antiviral assay in AML12HBV10 cells
Type: cell-based, hepatitis B virus
Settings: AML12HBV10 cells; SAR statement of the text
Procedure, shortened: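 AML12-derived mouse hepatocyte line carrying a tetracycline-inducible, envelope-deficient HBV genome; seeded at 2 × 10^4 cells/well in tetracycline-free medium. Next day, mock or twofold serial dilution (10 to 0.08 µM) for 48 h. Cells lysed in Tris-HCl pH 7.5/EDTA/NaCl/1% NP-40. Half the lysate NaOH-denatured, neutralised, dot-blotted and hybridised with 32P-labelled HBV minus-strand riboprobe. Phosphorimager quantification; EC50 = concentration reducing HBV DNA by 50%.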

Structure (SMILES): Cc1ccc(S(=O)(=O)NC2CN(C(=O)Nc3ccc(F)c(Cl)c3)CN(Cc3ccc(F)cc3F)C2=O)cc1 (stereo not drawn) [Compound 54, N-(3-chloro-4-fluorophenyl)-3-(2,4-difluorobenzyl)-5-(4-methylphenylsulfonamido)-4-oxotetrahydropyrimidine-1(2H)-carboxamide]
- Anti-HBV potency compared with 27 (58031), in words: comparable or slightly better potencies

Structure (SMILES): O=C1CCN(C(=O)Nc2cc(F)c(F)c(F)c2)CN1Cc1ccc(F)cc1F [Compound 40, 3-(2,4-difluorobenzyl)-4-oxo-N-(3,4,5-trifluorophenyl)tetrahydropyrimidine-1(2H)-carboxamide]
- Anti-HBV potency compared with 27 (58031), in words: reduced the activities

Structure (SMILES): O=C1CCN(C(=O)Nc2ccc(F)c(Cl)c2)CN1Cc1ccccn1 [Compound 30, N-(3-chloro-4-fluorophenyl)-4-oxo-3-(pyridin-2-ylmethyl)tetrahydropyrimidine-1(2H)-carboxamide]
- Anti-HBV potency compared with 27 (58031), in words: less active

Structure (SMILES): O=C(Nc1ccc(F)c(Cl)c1)N1CC(Cc2ccccc2)C(=O)N(Cc2ccc(F)cc2F)C1 (stereo not drawn) [Compound 51, 5-benzyl-N-(3-chloro-4-fluorophenyl)-3-(2,4-difluorobenzyl)-4-oxotetrahydropyrimidine-1(2H)-carboxamide]
- Anti-HBV potency compared with 27 (58031), in words: diminished the activities only by two to threefold

Structure (SMILES): O=C1CCN(C(=O)NCc2ccccc2F)CN1Cc1ccc(F)cc1F [Compound 43, 3-(2,4-difluorobenzyl)-N-(2-fluorobenzyl)-4-oxotetrahydropyrimidine-1(2H)-carboxamide]
- Anti-HBV potency compared with 27 (58031), in words: not tolerated

Structure (SMILES): CC1(C)CN(C(=O)Nc2ccc(F)c(Cl)c2)CN(Cc2ccc(F)cc2F)C1=O [Compound 48, N-(3-chloro-4-fluorophenyl)-3-(2,4-difluorobenzyl)-5,5-dimethyl-4-oxotetrahydropyrimidine-1(2H)-carboxamide]
- Anti-HBV potency compared with 27 (58031), in words: diminished the activities only by two to threefold

Structure (SMILES): O=C1CCN(C(=O)Nc2ccc(F)c(Cl)c2)CN1CC1CN(c2ccccc2)C(=O)O1 (stereo not drawn) [Compound 33, N-(3-chloro-4-fluorophenyl)-4-oxo-3-((2-oxo-3-phenyloxazolidin-5-yl)methyl)tetrahydropyrimidine-1(2H)-carboxamide]
- Anti-HBV potency compared with 27 (58031), in words: failed to improve the potencies

Structure (SMILES): O=C1CC(Cc2cc(F)c(F)cc2F)N(C(=O)Nc2ccc(F)c(Cl)c2)CN1Cc1ccc(F)cc1F (stereo not drawn) [Compound 45, N-(3-chloro-4-fluorophenyl)-3-(2,4-difluorobenzyl)-4-oxo-6-(2,4,5-trifluorobenzyl)tetrahydropyrimidine-1(2H)-carboxamide]
- Anti-HBV potency compared with 27 (58031), in words: deteriorated the potency

Structure (SMILES): C=CC(=O)NC1CN(C(=O)Nc2ccc(F)c(Cl)c2)CN(Cc2ccc(F)cc2F)C1=O (stereo not drawn) [Compound 55, 5-acrylamido-N-(3-chloro-4-fluorophenyl)-3-(2,4-difluorobenzyl)-4-oxotetrahydropyrimidine-1(2H)-carboxamide]
- Anti-HBV potency compared with 27 (58031), in words: comparable or slightly better potencies

Structure (SMILES): O=C1C2CCCC2N(C(=O)Nc2ccc(F)c(Cl)c2)CN1Cc1ccc(F)cc1F (stereo not drawn) [Compound 49, N-(3-chloro-4-fluorophenyl)-3-(2,4-difluorobenzyl)-4-oxooctahydro-1H-cyclopenta[d]pyrimidine-1-carboxamide]
- Anti-HBV potency compared with 27 (58031), in words: diminished the activities only by two to threefold

Structure (SMILES): O=C(Nc1ccc(F)c(Cl)c1)N1CC(n2cc(C3CC3)nn2)C(=O)N(Cc2ccc(F)cc2F)C1 (stereo not drawn) [Compound 52, N-(3-chloro-4-fluorophenyl)-5-(4-cyclopropyl-1H-1,2,3-triazol-1-yl)-3-(2,4-difluorobenzyl)-4-oxotetrahydropyrimidine-1(2H)-carboxamide]
- Anti-HBV potency compared with 27 (58031), in words: comparable or slightly better potencies

Structure (SMILES): O=C(Nc1ccc(F)c(Cl)c1)N1CC(c2ccccc2)C(=O)N(Cc2ccc(F)cc2F)C1 (stereo not drawn) [Compound 50, N-(3-chloro-4-fluorophenyl)-3-(2,4-difluorobenzyl)-4-oxo-5-phenyltetrahydropyrimidine-1(2H)-carboxamide]
- Anti-HBV potency compared with 27 (58031), in words: comparable or slightly better potencies
